Assay results from ChEMBL document CHEMBL1152806, “Discovery of a potent, selective, and orally efficacious pyrimidinooxazinyl bicyclooctaneacetic acid diacylglycerol acyltransferase-1 inhibitor” (J Med Chem, 2009).
In brackets after ≈: the same amount, converted by molar mass.

What was measured:
[1] = Metabolic stability in marmosets alamethicin-activated microsomes assessed as conversion to acyl glucuronide form after 1 hr; type: ADME, Microsome; details: callitrichinae sp.
[2] = Metabolic stability in dog hepatocytes assessed as conversion to acyl glucuronide form after 2 hrs; type: ADME, cell-based, Canis lupus familiaris, Hepatocyte
[3] = Plasma clearance in rat at 1 to 3 mg/kg; type: ADME, organism-based; parameters: dose 1-3 mg/kg
HuTu80 = assay: Inhibition of triacylglycerol synthesis in human HuTu 80 cells after 30 mins; type: functional, cell-based; details: HuTu80, 0.5 h
How it was run: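 Confluent HuTu 80 cells in serum-free medium, preincubated 30 min with compound (0.1% DMSO final). Then given 0.12 mM sodium oleate plus 1 µCi/mL 14C-oleate complexed to 0.03 mM BSA. Cells solubilized in SDS and lipids extracted; 14C in triacylglycerol measured by normal-phase HPLC with radio-flow detection. Lowry protein determined.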

[4] = Metabolic stability in human alamethicin-activated microsomes assessed as conversion to acyl glucuronide form after 1 hr; type: ADME, Microsome
[5] = Aqueous solubility at pH 7.4; type: physicochemical; details: buffer
[6] = Apparent permeability from basolateral to apical side in MDCK cells at 10 uM; type: ADME, cell-based, Canis lupus familiaris; details: dog, read-out: permeability
How it was run: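 Cultured MDCK cells incubated with compound at 10 µM; apparent permeability (Papp, ×10^-6 cm/s) measured in both apical-to-basolateral and basolateral-to-apical directions.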

CYP2D6 = CYP2D6 (Homo sapiens, UniProt P10635); assay: Inhibition of CYP2D6 at 30 uM; type: ADME
[7] = Lipophilicity, log D of the compound; type: physicochemical; details: octanol/water
[8] = Metabolic stability in dog assessed as urinary excretion of acyl glucuronide form after 2 hrs; type: ADME, Canis lupus familiaris, Urine
How it was run: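 Parent-related material excreted as acyl glucuronide measured in a 2 h urine sample collected after dosing in dog.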

[9] = target: T1, Diacylglycerol O-acyltransferase 1 (Rattus norvegicus, UniProt Q9ERM3); assay: Inhibition of rat microsomal DGAT1 by liquid scintillography
T1 sequence (Q9ERM3 whole entry): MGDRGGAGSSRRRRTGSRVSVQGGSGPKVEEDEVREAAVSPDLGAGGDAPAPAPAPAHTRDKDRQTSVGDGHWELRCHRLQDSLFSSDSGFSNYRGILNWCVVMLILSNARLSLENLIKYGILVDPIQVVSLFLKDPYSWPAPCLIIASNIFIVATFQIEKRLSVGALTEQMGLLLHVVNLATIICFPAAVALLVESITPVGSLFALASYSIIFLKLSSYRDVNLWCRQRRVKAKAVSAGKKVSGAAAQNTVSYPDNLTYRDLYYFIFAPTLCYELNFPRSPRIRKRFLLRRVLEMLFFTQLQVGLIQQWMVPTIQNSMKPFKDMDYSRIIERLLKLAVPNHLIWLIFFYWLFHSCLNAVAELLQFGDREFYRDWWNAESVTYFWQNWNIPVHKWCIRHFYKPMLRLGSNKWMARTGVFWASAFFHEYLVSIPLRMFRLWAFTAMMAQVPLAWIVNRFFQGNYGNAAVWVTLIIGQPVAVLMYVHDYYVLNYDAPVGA

[10] = Half life in marmosets at 1 to 3 mg/kg, iv; type: ADME, organism-based; parameters: dose 1-3 mg/kg, route intravenous; details: callitrichinae sp., in vivo
[11] = Half life in rat at 1 to 3 mg/kg, po; type: ADME, organism-based; parameters: dose 1-3 mg/kg, route oral; details: in vivo
Rattus norvegicus [12] = assay: Reduction of adipose triacylglycerol synthesis in 14 hrs fasted Han-Wistar rat assessed as decrease in ratio of [3H]palmitic acid incorporation in to TAG and DAG at 8 mg/kg, po after 1.5 hrs relative to control; type: functional; parameters: scale not given: the % may be the effect or the level left
How it was run: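 Male Han-Wistar rats (~300 g) on chow diet were given compound by oral gavage, suspended in HPMC/Tween. At 1.5 h they were anaesthetised with inactin and a bolus of [3H]-palmitic acid was given via a jugular cannula. Epididymal fat was taken 20 min later, homogenised in duplicate with [14C]-oleic acid internal standard, and lipids separated by HPLC. Result is % reduction of the TAG/DAG label ratio versus vehicle; n = 10.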

[13] = Metabolic stability in rat alamethicin-activated microsomes assessed as conversion to acyl glucuronide form after 1 hr; type: ADME, Microsome
[14] = Volume of distribution at steady state in marmosets at 1 to 3 mg/kg; type: ADME, organism-based; parameters: dose 1-3 mg/kg; details: callitrichinae sp., in vivo; read-out: Vdss
Plasma = assay: Fraction unbound in rat plasma by LC-UVMS; type: ADME, cell-free
How it was run: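 Equilibrium dialysis in plasma of the relevant species at 37 °C; free and bound drug quantified by LC-UVMS; reported as % free.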

[15] = Bioavailability in dog at 1 to 3 mg/kg; type: ADME, organism-based, Canis lupus familiaris; details: in vivo
Hepatocyte = assay: Metabolic stability in human hepatocytes assessed as conversion to acyl glucuronide form after 2 hrs; type: ADME, cell-based
CYP2C9 = CYP2C9 (Homo sapiens, UniProt P11712); assay: Inhibition of CYP2C9 at 30 uM; type: ADME
CYP1A2 = target: T2, CYP1A2 (Homo sapiens, UniProt P05177); assay: Inhibition of CYP1A2 at 30 uM; type: ADME
T2 sequence (P05177 whole entry): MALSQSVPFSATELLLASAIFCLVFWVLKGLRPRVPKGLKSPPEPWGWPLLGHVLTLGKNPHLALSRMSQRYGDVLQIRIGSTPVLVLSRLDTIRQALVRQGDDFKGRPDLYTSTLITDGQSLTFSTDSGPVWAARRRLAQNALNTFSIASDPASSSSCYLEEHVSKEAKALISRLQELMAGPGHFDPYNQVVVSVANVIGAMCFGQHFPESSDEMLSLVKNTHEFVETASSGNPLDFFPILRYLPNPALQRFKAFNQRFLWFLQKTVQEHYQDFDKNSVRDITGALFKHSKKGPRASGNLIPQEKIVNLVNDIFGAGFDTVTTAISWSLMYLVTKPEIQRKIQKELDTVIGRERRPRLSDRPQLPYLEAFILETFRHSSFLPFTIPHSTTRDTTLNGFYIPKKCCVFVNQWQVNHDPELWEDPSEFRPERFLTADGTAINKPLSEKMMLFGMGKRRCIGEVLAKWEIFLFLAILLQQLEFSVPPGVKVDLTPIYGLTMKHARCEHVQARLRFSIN

[16] = Plasma clearance in marmosets at 1 to 3 mg/kg; type: ADME, organism-based; parameters: dose 1-3 mg/kg; details: callitrichinae sp.
Rattus norvegicus [17] = assay: Reduction of plasma triacylglycerol excursion in 14 hrs fasted Han-Wistar rat at 0.1 mg/kg, po treated 2 hrs before bolus corn oil administration measured 1.5 hrs post corn oil challenge by oral lipid tolerance test relative to control; type: functional; parameters: scale not given: the % may be the effect or the level left
How it was run: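 Male Han-Wistar rats (~230 g) on chow diet were fasted 14 h and given compound by oral gavage, suspended in HPMC/Tween. A corn oil bolus (5 mL/kg) followed 2 h later. After 1.5 h, blood was drawn from the abdominal vena cava and plasma TAG measured colorimetrically (GPO-PAP). Result is % reduction versus vehicle-treated controls; n = 6.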

[18] = Bioavailability in marmosets at 1 to 3 mg/kg; type: ADME, organism-based; details: callitrichinae sp., in vivo

Sequence of CYP2D6 (P10635 whole entry): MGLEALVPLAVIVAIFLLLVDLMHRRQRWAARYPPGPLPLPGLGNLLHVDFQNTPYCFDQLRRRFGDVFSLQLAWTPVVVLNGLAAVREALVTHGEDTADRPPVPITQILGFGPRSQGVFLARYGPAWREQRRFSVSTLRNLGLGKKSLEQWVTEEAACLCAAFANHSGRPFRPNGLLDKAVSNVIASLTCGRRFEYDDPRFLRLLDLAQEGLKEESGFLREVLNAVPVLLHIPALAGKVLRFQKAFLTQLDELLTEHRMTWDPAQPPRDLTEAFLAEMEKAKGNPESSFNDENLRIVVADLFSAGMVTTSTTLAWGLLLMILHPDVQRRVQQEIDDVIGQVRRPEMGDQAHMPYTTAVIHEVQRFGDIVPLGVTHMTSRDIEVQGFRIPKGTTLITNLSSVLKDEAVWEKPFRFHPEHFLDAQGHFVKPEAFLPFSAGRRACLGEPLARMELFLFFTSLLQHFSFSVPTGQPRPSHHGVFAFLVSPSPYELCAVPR
Sequence of CYP2C9 (P11712 whole entry): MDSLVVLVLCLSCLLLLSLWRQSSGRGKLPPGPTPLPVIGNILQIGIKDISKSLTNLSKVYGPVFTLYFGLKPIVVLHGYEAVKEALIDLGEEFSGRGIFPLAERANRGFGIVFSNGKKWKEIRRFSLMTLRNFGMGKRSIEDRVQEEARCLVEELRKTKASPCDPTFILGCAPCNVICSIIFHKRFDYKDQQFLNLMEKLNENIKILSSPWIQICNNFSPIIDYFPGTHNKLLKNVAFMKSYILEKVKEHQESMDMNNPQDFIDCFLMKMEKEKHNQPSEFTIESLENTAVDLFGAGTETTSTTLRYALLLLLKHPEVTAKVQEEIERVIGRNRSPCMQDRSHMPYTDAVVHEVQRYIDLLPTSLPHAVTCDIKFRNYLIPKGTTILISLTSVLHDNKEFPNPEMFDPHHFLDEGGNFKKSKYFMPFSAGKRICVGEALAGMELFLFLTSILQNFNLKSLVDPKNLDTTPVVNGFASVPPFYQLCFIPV

Stability [1]: 15%
Stability [2]: 38%
clearance [3]: 1.5 mL/min/kg
IC50 (HuTu80): 3 nM
Stability [4]: 25%
solubility [5]: 12 µM (≈ 5.05 µg/mL)
Papp B→A at 10 µM [6]: 26 ×10⁻⁶ cm/s
inhibition at 30 µM (CYP2D6): < 25%
logD [7]: 1.9
Stability [8]: 82%
IC50 [9]: 9 nM
half-life [10]: 780 min
half-life [11]: 324 min
Stability [13]: 9%
Vd [14]: 0.88 L/kg
Fu (Plasma): 0.91%
bioavailability [15]: > 100%
Stability (Hepatocyte): 17%
inhibition at 30 µM (CYP2C9): < 25%
inhibition at 30 µM (CYP1A2): < 25%
clearance [16]: 0.78 mL/min/kg
bioavailability [18]: 61%
Compound: CC1(C)Oc2ncnc(N)c2N=C1c1ccc(C23CCC(CC(=O)O)(CC2)CC3)cc1
Activity (Rattus norvegicus [12]): 54%
Activity (Rattus norvegicus [17]): 38%
